Reference: ChEMBL document CHEMBL3808283, “Biological Characterization and in Vivo Assessment of the Activity of a New Synthetic Macrocyclic Antifungal Compound” (J Med Chem, 2016)
In brackets after ≈: the same amount, converted by molar mass. Activity calls are given as the source filed them. The rule behind the calls is not given here.

Key:
Candida albicans [1] = assay: Antifungal activity against azole-susceptible Candida albicans isolate DSY294 in immunocompetent Balb/c mouse candidiasis model assessed as reduction in CFU count in spleen at 8 mg/kg/day, ip regime measured on day 7 post infection; type: functional, organism-based
Procedure, shortened: (§1)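 Immunocompetent BALB/c mice, 10 per strain group, received 7 × 10^4 CFU of C. albicans in 200 µL saline via the lateral vein. Fluconazole was given i.p. at 8 mg/kg/day. On day 7, spleen and kidneys were weighed, homogenized, and plated on YPD agar (2 days, 30 °C) for CFU per gram of organ. Analysis used Wilcoxon rank-sum, P<0.05.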

Candida albicans [2] = assay: Antifungal activity against azole-susceptible Candida albicans isolate DSY294 in immunocompetent Balb/c mouse candidiasis model assessed as reduction in CFU count in kidney at 8 mg/kg/day, ip regime measured on day 7 post infection; type: functional, organism-based; procedure, shortened: as §1
Candida albicans [3] = assay: Antifungal activity against fluconazole-susceptible Candida albicans ATCC 90028 in immunocompetent Balb/c mouse candidiasis model assessed as reduction in CFU count in kidney at 8 mg/kg/day, ip regime measured on day 7 post infection; type: functional, organism-based; procedure, shortened: as §1
Candida albicans [4] = assay: Antifungal activity against fluconazole-susceptible Candida albicans ATCC 90028 in immunocompetent Balb/c mouse candidiasis model assessed as reduction in CFU count in spleen at 8 mg/kg/day, ip regime measured on day 7 post infection; type: functional, organism-based; procedure, shortened: as §1
Candida albicans [5] = assay: Antifungal activity against Candida albicans ATCC 60193 up to 96 hrs by broth dilution assay; type: functional; details: ATCC 60193, 96 h
[6] = Drug transport in Candida albicans ATCC 60193 assessed as ABC transpoter-mediated drug accumulation at 5 to 80 uM after 24 hrs by confocal microscopic analysis; type: ADME
[7] = Drug transport in Cryptococcus neoformans assessed as ABC transpoter-mediated drug accumulation at 5 to 80 uM after 24 hrs by confocal microscopic analysis; type: ADME
[8] = Drug transport in Candida albicans ATCC 60193 assessed as ABC transpoter-mediated drug accumulation in cytoplasm at 40 uM after 48 hrs by confocal microscopic analysis; type: ADME
Procedure, shortened: (§2)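 C. albicans ATCC 60193 or Cry. neoformans treated 48 h with the fluorescent probe at 40 µM from a DMSO solution. Cells were washed twice in PBS, fixed in 4% formaldehyde for 30 min at 4 °C, washed again, spotted on glass slides, dried and mounted. Examined by confocal microscopy, with visible, fluorescent and merged images compared against untreated cells.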

[9] = Drug transport in Candida albicans ATCC 60193 with damaged cell wall assessed as ABC transpoter-mediated drug accumulation in cytoplasm at 40 uM after 48 hrs by confocal microscopic analysis; type: ADME; procedure, shortened: as §2
[10] = Drug transport in Cryptococcus neoformans with damaged cell wall assessed as ABC transpoter-mediated drug accumulation in cytoplasm at 40 uM after 48 hrs by confocal microscopic analysis; type: ADME; procedure, shortened: as §2
[11] = Drug transport in Cryptococcus neoformans assessed as ABC transpoter-mediated drug accumulation in cytoplasm at 40 uM after 48 hrs by confocal microscopic analysis; type: ADME; procedure, shortened: as §2
Candida albicans [12] = assay: Antifungal activity against Candida albicans isolate DSY654 harboring CDR1/2 deletion mutant at 100 ug/ml by serial dilution assay; type: functional, organism-based
Procedure, shortened: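 Spot dilution assay: C. albicans cells 10-fold serially diluted from 2 × 10^7 cells/mL, with 5 µL of each dilution spotted onto YEPD agar plates containing the drug.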

OC(Cn1cncn1)(Cn1cncn1)c1ccc(F)cc1F
Activity (Candida albicans [1]): Active
Activity (Candida albicans [2]): Active
Activity (Candida albicans [3]): Active
Activity (Candida albicans [4]): Active

CN(C)c1cccc2c(S(=O)(=O)NC(=N)NCCCCCCCCN3CCCCCCCCNC(=N)NC3=O)cccc12
MIC (Candida albicans [5]): > 125 µM
Drug transport [6]: Active
Drug transport [7]: Active

C/C=C/CNC(=N)NCCCCCCCCN1CCCCCCOc2cc(OCCCNC(=S)Nc3ccc4c(c3)C(=O)OC43c4ccc(O)cc4Oc4cc(O)ccc43)ccc2CNC(=N)NC1=O
MIC (Candida albicans [5]): 80 µM (≈ 78.1 µg/mL)
Drug transport [8]: Active
Drug transport [9]: Not Active
Drug transport [10]: Not Active
Drug transport [11]: Active

OCCN1CCN(CCCN2c3ccccc3Sc3ccc(C(F)(F)F)cc32)CC1
Activity (Candida albicans [12]): Active

CN(C)c1cccc2c(S(=O)(=O)NCCCCCCCCN3CCCCCCCCNC(=N)NC3=O)cccc12
MIC (Candida albicans [5]): > 125 µM
Drug transport [6]: Active
Drug transport [7]: Active
